Assay outcomes deposited in PubChem by several laboratories.
CHOP inh – inhibitors of CHOP promoter induction, primary screen, cell-based, unfolded protein response, luciferase reporter; inhibition, % at 10 µM; AID 2732, 2010; CHO-K1 CHOP-promoter luciferase, tunicamycin-induced, 15-18 h; hit rate 3.8% among 220,000;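 active = compounds that reduced the stress-induced luciferase reporter signal by more than about 70% of percent inhibition, limit read from the data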
T cruzi repl – inhibitors of intracellular T. cruzi growth, primary screen, luminescence, NIH3T3 host cells; T. cruzi beta-gal in NIH3T3, 90 h; hit rate 1.4% among 300,000; inhibition, % (no concentration beside the values);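 active = mean inhibition across valid replicates above about 55%, limit read from the data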;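 note: signal also drops with host cell toxicity which is not excluded here; higher percent means less beta-gal luminescence so fewer parasites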
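Read-out: Parasite load inhibition, % | Test system: Mouse NIH/3T3 fibroblasts infected with β-gal-expressing T. cruzi Tulahuen C4 | Amount: 5,000 cells/well | Medium: DMEM, 2% fetal bovine serum | Signal: GalScreen β-gal luminescence, detergent lysis, 60 min | Timing: 3 h attach, ≥90 h co-culture | Also added: Tulahuen C4 trypomastigotes, 5000/well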
NR3A LBD binder – binders of NR3A ligand-binding domain, primary screen, biophysical, differential scanning fluorimetry, uHTS | Glutamate receptor ionotropic, NMDA 3A (GRIN3A) ligand-binding domain | hit rate 2.5% among 340,000 | NR3A LBD differential scanning fluorimetry, Tm shift; 0% = protein alone, 100% = glycine-bound protein | Tm shift relative to glycine control, % at 25 µM;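 active = melting temperature shift of at least 10% of the positive control shift, at one fixed dose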
Beta apoptosis – inhibitors of cytokine-induced beta cell apoptosis, primary screen, luminescence; INS-1E cytokine-induced death, ATP luminescence, 48 h; percent of positive-control rescue, neutral wells zero; protection from apoptosis, % (test concentration not listed); hit rate 0.8% among 300,000;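 active = Every replicate reaches about 75%, or at least half do and their mean reaches it too, limit read from the data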;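 note: higher means more ATP so stronger rescue from cytokine killing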
CSC inhib – cancer stem cell viability inhibitors, primary screen, luminescence; cancer stem cell-like cells viability; inhibition, % at 7.5 µM; hit rate 1.1% among 300,000; AID 2717, 2010; in the data active = inhibition above about 75%; tested in HMLE shEcad cells
PREPL inh – PREPL enzyme inhibitors, primary screen, biochemical, fluorescence polarization; Prolyl endopeptidase-like (Homo sapiens), Q4J6C6; recombinant PREPL, fluorescence polarization activity-based probe; inhibition, % at 5.96 µM; hit rate 0.68% among 320,000; in the data active = inhibition above about 43%
Target sequence (Q4J6C6 whole entry, looked up): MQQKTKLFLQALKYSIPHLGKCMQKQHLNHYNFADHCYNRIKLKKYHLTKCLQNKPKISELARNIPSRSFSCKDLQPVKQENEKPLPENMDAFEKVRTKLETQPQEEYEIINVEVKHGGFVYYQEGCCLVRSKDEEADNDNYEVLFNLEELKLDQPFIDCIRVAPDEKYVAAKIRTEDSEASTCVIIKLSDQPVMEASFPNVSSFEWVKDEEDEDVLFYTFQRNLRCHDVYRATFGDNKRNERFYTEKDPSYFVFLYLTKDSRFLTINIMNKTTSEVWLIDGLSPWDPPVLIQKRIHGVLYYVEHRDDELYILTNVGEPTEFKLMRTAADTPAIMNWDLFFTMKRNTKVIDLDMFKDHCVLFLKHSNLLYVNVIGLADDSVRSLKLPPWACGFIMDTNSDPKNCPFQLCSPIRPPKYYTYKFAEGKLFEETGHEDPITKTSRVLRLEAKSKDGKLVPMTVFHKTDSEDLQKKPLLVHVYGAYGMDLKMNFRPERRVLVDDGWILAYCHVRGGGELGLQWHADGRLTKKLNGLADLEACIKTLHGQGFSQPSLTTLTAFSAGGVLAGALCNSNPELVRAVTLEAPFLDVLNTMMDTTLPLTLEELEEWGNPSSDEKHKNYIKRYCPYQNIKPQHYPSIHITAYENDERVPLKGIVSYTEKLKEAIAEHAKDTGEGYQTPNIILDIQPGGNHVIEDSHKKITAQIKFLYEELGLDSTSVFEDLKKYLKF
A number is an active result; n = inactive; u = inconclusive; x = no result given. The list is not random: actives were taken first. Their share in the collection is about 6.7%.

SMILES	CHOP inh	T cruzi repl	NR3A LBD binder	Beta apoptosis	CSC inhib	PREPL inh
CCN(CC)C(=O)Cn1cc(C(=O)C(=O)Nc2ccc3c(c2)OCCO3)c2ccccc21	x	n	n	n	n	n
COC(=O)N/N=C/c1ccc([N+](=O)[O-])s1	n	n	n	n	n	n
O=C(NC1CCN(Cc2ccccc2)CC1)c1ccccc1	x	56	n	x	x	n
Cc1[nH]c2ccccc2c1/C=N/NC(=O)c1cc(-c2cccs2)[nH]n1	n	n	21	n	n	n
C[C@@H]1C(c2cccc(Cl)c2)=NN(c2ccc(Br)cc2)[C@H]1C(=O)N1CCOC1=O	x	x	21.4	x	x	x
Cc1ccc2c(c1)NC(=O)CC(c1ccccc1)=N2	n	n	n	n	n	n
COc1cc(/C=N\NC(=O)c2ccc(-c3ccccc3)cc2)cc(OC)c1O	x	n	12	n	n	n
O=C(NCc1cccnc1)c1ccc(NC(=O)c2ccc([N+](=O)[O-])cc2)cc1	x	n	n	104	n	n
Cc1ccc(S(=O)(=O)NNC(=O)Nc2ccc(Cl)c(Cl)c2)cc1	n	n	n	n	n	n
O=C(CC(SCCO)c1ccc([N+](=O)[O-])cc1)c1ccco1 (stereo unspecified)	x	n	40	n	n	n
O=C(COC(=O)c1cc(S(=O)(=O)N2CCCC2)ccc1O)Nc1ccc(S(=O)(=O)N2CCOCC2)cc1	n	n	n	n	n	n
Oc1ccc(Br)cc1/C=N/n1c(COc2ccccc2)n[nH]c1=S	x	n	10	n	n	x
Nc1cc(=O)nc(SCC(=O)Nc2ccccc2)n1-c1ccccc1	n	n	n	n	n	n
Cc1ccc(C(=O)Nc2ccc3ccccc3c2)cc1	x	n	16	n	n	n
O=C(/C=C\Nc1ccc(Br)cc1)c1cccnc1	n	n	n	n	n	n
CCOC(=O)c1ccc(NC(=S)N(Cc2cccnc2)Cc2ccco2)cc1	n	55.4	n	n	x	n
Cc1ccc(C(=O)Nc2ccc(Cl)cn2)cc1S(=O)(=O)N1CCOCC1	n	n	19	n	n	n
CC1(C)N([O-])C(c2ccccc2)=C[N+](=O)C1(C)C	n	n	681.0	n	n	n
COc1cccc(/C=N/NC(=O)c2nnn(-c3nonc3N)c2C(C)C)c1OCc1ccc(F)cc1	x	n	n	n	n	n
COc1ccc(OC)c(NC(=S)NC(=O)c2ccc(Br)o2)c1	x	n	n	n	n	n
O=C(Nc1ccc(Cl)cc1)NN1CC(=O)N(c2cccc(C(F)(F)F)c2)CC1=O	n	n	30	n	n	n
CC(=O)N1c2ccccc2C(C)CC12CCCCC2 (stereo unspecified)	85	n	n	n	x	n
CCOC(=O)c1ccc(NC(=S)NCCc2ccc(F)cc2)cc1	n	n	24	n	n	n
COc1cc(C(=O)NCC(=O)N/N=C/c2ccc(-c3ccc([N+](=O)[O-])cc3)o2)cc(OC)c1OC	x	n	14	n	n	n
O=C(CSc1nc2ccccc2s1)Nc1ccc(Cl)c(C(=O)O)c1	n	n	n	n	n	n
SMILES	CHOP inh	T cruzi repl	NR3A LBD binder	Beta apoptosis	CSC inhib	PREPL inh
CSCCC(NS(=O)(=O)c1c(Cl)cccc1Cl)C(=O)O (stereo unspecified)	n	n	n	n	n	n
CCN(CC)CCNc1ncnc2c1[nH]c1ccc(OC)cc12	n	n	x	n	n	n
COc1cc(-c2nnc(NC(=O)c3ccc(S(=O)(=O)N4CCOCC4)cc3)o2)cc(OC)c1OC	n	n	x	85.8	n	n
COc1ccc(C(=O)C2CCCN(Cc3cccn3-c3ccc(Cl)cn3)C2)c(OC)c1 (stereo unspecified)	n	79	n	n	x	n
O=S(=O)(NCC(c1cccnc1)N1CCN(c2ccc(F)cc2)CC1)c1ccc(F)cc1 (stereo unspecified)	94	n	n	n	n	n
Cc1ccc(/C=[N+](/C)[O-])cc1	n	n	n	n	n	n
Nc1ccc(C(=O)CC(=O)Nc2ccc(Cl)cc2)cc1	x	n	12	n	n	n
COc1cccc(-c2cc(=O)[nH][nH]2)c1	n	n	n	x	n	n
Cc1cc(C)nc(SC2=CS(=O)(=O)c3ccccc32)n1	n	n	n	n	n	n
CCOc1ccc(NC(=O)CSc2nnc(COc3c(C)cccc3C)o2)cc1	87	n	n	n	n	n
O=C(N/N=C/c1ccc(O)cc1)c1cc(C23CC4CC(CC(C4)C2)C3)[nH]n1	n	n	n	n	80	n
COc1cc(-c2noc(C)c2C#Cc2ccccn2)cc(OC)c1OC	x	n	n	n	82	n
O=C(NCC1CCCO1)c1sc2ccccc2c1Cl (stereo unspecified)	n	n	11	n	n	n
Cc1nnc(SCC(=O)Nc2cccc(Br)c2)s1	x	x	n	n	n	n
COc1cccc(CNc2ncc(Br)cc2Br)c1O	81	n	n	n	n	n
CN(CC(=O)Nc1ccccc1Br)C(=O)CCC1CCCC1	x	n	n	n	n	n
CC(C)C(=O)N1CCN(c2ccc([N+](=O)[O-])c(NC(C)c3ccccc3)c2)CC1 (stereo unspecified)	n	n	n	n	x	n
CC(C)c1c(C(=O)N/N=C/c2ccc(C(F)(F)F)cc2)nnn1-c1nonc1N	x	n	28	n	n	n
COc1ccc(C(=O)C2CCCN(Cc3ccc4nonc4c3)C2)cc1OC (stereo unspecified)	n	n	n	n	n	n
CN(C)C(=O)Nc1ccccc1	n	n	n	n	n	n
Fc1ccc(-c2nc(-c3cccs3)[nH]c2-c2ccc(F)cc2)cc1	74	u	19	n	n	n
COc1cc(OC)c(C(=O)Nc2cccc(C(C)=O)c2)cc1OC	n	n	n	n	n	n
O=C(Nc1ccc(Br)cc1)c1ccc(F)c(S(=O)(=O)NCc2cccs2)c1	93	n	18	n	n	n
O=C(NC(NC(=S)Nc1c(Cl)cccc1Cl)C(Cl)(Cl)Cl)OCc1ccccc1 (stereo unspecified)	n	n	17	n	n	n
O=C(NCCC(=O)N(CCc1ccccc1)Cc1ccccc1)c1ccc([N+](=O)[O-])cc1	x	n	n	n	n	n
O=C(COc1ccc(/C=N/NC(=O)c2ccccc2O)cc1)Nc1ccccc1	n	n	16	n	n	n
Cc1cc(C)cc(NC(=O)C2CCN(S(=O)(=O)c3ccc4c(c3)NC(=O)C(C)S4)CC2)c1 (stereo unspecified)	x	n	n	n	n	n
